According to ChEMBL document CHEMBL4513216, “Probing the Open Global Health Chemical Diversity Library for Multistage-Active Starting Points for Next-Generation Antimalarials” (ACS Infect Dis, 2020):

experiment: Toxicity liver stage against HepG2, at 10uM; format: cell-based; set-up: test concentration 10 uM, cell line HepG2-A16-CD81EGFP; conditions: human, HepG2-A16-CD81EGFP cells; read-out: INHIBITION
Outline: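 Uninfected HepG2-A16-CD81EGFP cells, 3 × 10^3 per well, 1536-well, plated on prespotted compound at 10 μM final, parasite-free screening media added to match infected plates; puromycin 10 μM positive, DMSO 0.5% negative; run in parallel with 48 h PbLuc assay at 37 °C, 5% CO2; viability by CellTiter-Glo luminescence, normalized to controls.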

Point of comparison: `CN(C)Cc1nn(C)c2c1CN(C(=O)Nc1ccc(F)cc1)C2`, cytotoxicity at 10 µM 6.04%. Against it:
- Fc1ccccc1CO[C@@H]1C[C@H]2CN(c3ncccn3)CCN2C1 — lower, 1.09%
- CNS(=O)(=O)c1cccc(CNc2ccc(C(F)(F)F)nn2)c1 — lower, -11.4%
- Cc1ccc(-c2noc(C(C)(C)NS(C)(=O)=O)n2)cc1F — lower, 2.77%
- Cc1nc(CN2CCN(C(C)C(=O)NC3CCCC3)CC2)cs1 (stereo not given) — lower, -3.9%
- O=C(NC[C@H]1OC[C@@H](N(CC2CC2)CC2CC2)[C@@H]1O)Nc1ccccc1 — lower, -2.62%
- O=C(NCC1CCS(=O)(=O)C1)N(Cc1ccccn1)C1CC1 (stereo not given) — lower, -129%
- Cc1cc(C(=O)N(C)Cc2cccs2)nc(N2CCCCC2)n1 — higher, 17.5%
- CS(=O)(=O)NC1CC2(CCN(CCF)CC2)Oc2ccccc21 (stereo not given) — lower, -2.68%
- Cc1ccc(CNC(=O)NCc2nccn2C)c(OC(C)(C)C)c1 — lower, 2.66%
- CCNC(=O)c1ccc2c(c1)nc1n2CCN(C(C)C)C1 — higher, 9.35%
- COCCN1CCC1c1cc(N)nc(C)n1 (stereo not given) — higher, 7.75%
- C[C@@H]1CN(CCC(=O)NCc2ccccc2Cl)CC[C@@]1(O)C1CCC1 — lower, -3.21%
- CC(C)c1ccc(OCCC(=O)N2CCCC(C(N)=O)C2)cc1 (stereo not given) — lower, -11.7%
- CC(=O)Nn1ccc2c(nnc3c(-c4ccccc4)cnn32)c1=O — lower, 3.06%
- O=C(NC1CCCCC1)c1ccc(Oc2ccc3nncn3n2)cc1 — lower, 2.17%
- CCOC(=O)c1sc(NC(=O)CN2C(=O)CCC2=O)c(C#N)c1C — lower, -6.93%
- CC(O)CN1CC2(CCC1=O)CCN(Cc1cc(F)ccc1Cl)CC2 (stereo not given) — higher, 6.89%
- OC1(Cn2ccnc2)CCN(C[C@]2(O)CCCN3CCCC[C@@H]32)CC1 — lower, 0.805%
- CS(=O)(=O)N1CCC(C(=O)NC(Cc2ccsc2)c2cccnc2)CC1 (stereo not given) — lower, -12.5%
- CN(C)[C@@H]1CN(Cc2ccco2)C[C@@H]2CCCO[C@@H]21 — lower, 2.75%
- CN(Cc1ccc(F)cc1)C(=O)NCc1nnc2n1CCC2 — lower, -17.8%
- Cc1cccc(C(=O)N2CCO[C@H]3[C@H](OCCN(C)C)CC[C@@H]32)n1 — lower, 3.31%
- CCn1nc(C)cc1C(=O)NCc1cccnc1N(C)C — lower, -5.54%
- Cc1nn2cccnc2c1C(=O)NCc1ccccc1OC1CCC1 — lower, -46.4%
- COCCN1C[C@H]2CN(C(=O)NC(C)C)CCN2C1=O — lower, 2.6%
- NCC1CCC2(CCN(C(=O)c3ccccn3)CC2)CO1 (stereo not given) — lower, -111%
- Cc1noc(C(C)C)c1C(=O)NCCCOC(C)C — lower, -9.83%
- CN1CCC2(CCN(CC3CC3)CC2)C1=O — higher, 10.9%
- Cc1ccc(O)c(C(=O)N2CCCC2CC(=O)c2cnn(C)c2)c1 (stereo not given) — lower, -3.81%
- Cc1oc(C(=O)O)cc1S(=O)(=O)Nc1ccc(Cl)c(Cl)c1 — lower, -0.532%
- O=C1COc2cc(C(=O)NS(=O)(=O)c3ccc(F)c(F)c3)ccc2N1 — lower, -2.34%
- Oc1nc(N2CCOCC2)nc2c1CCN(Cc1ccccc1)CC2 — lower, -4.03%
- CCOCCNC(=O)c1ccn(S(=O)(=O)c2ccc(C)cc2)c1 — lower, -3.18%
- CN(C)[C@@H]1CCN(CC2CC2)[C@H]1Cc1cnn(C)c1 — lower, -76.9%
- CNC(=O)Cc1noc(-c2cc3c(s2)CCCC3)n1 — lower, 0.403%
- CC(C)Nc1nc2c(s1)C(=O)CN(C)C2 — lower, -9.77%
- O=C1COc2ccc(S(=O)(=O)NC3CC3)c3c2N1CCC3 — lower, -16.7%
- Cc1ncc(-c2ccccn2)c(CCNC(=O)C2CCCC2)n1 — higher, 16.4%
- COC(=O)c1ccc(N2CCN(C(=O)c3cnc(C)cn3)C(C)C2)cc1 (stereo not given) — lower, 3.09%
- Cc1nc(C)n(CC2CCCN2Cc2nnc(-c3ccco3)o2)n1 (stereo not given) — higher, 11.4%
- C1CC(c2noc(C3CC3)n2)N(Cc2nc(C3CC3)no2)C1 (stereo not given) — lower, -12.8%
- O=C(c1cc2c([nH]c1=O)CCC2)N1CCCCCC1c1ccncc1 (stereo not given) — lower, -9.31%
- Cc1cc(NCC2(O)CCOCC2)nc2ccccc12 — lower, -8.98%
- COC(=O)c1cc(NC2CCN(CC(F)(F)F)C2=O)ccc1C (stereo not given) — lower, -0.812%
